# From ChEMBL document CHEMBL3627666, “5-Lipoxygenase inhibitors suppress RANKL-induced osteoclast formation via NFATc1 expression” (Bioorg Med Chem, 2015)
# The source made the active and inactive calls. No cut-off for these calls is given here.
# Key:
# [1] = molecular target: T1, Polyunsaturated fatty acid 5-lipoxygenase (Mus musculus, UniProt P48999); experiment: Inhibition of 5-LO in mouse BMMC cells assessed as formation of LTC4 after 30 mins by enzyme immunoassay
# T1 sequence (P48999 whole entry): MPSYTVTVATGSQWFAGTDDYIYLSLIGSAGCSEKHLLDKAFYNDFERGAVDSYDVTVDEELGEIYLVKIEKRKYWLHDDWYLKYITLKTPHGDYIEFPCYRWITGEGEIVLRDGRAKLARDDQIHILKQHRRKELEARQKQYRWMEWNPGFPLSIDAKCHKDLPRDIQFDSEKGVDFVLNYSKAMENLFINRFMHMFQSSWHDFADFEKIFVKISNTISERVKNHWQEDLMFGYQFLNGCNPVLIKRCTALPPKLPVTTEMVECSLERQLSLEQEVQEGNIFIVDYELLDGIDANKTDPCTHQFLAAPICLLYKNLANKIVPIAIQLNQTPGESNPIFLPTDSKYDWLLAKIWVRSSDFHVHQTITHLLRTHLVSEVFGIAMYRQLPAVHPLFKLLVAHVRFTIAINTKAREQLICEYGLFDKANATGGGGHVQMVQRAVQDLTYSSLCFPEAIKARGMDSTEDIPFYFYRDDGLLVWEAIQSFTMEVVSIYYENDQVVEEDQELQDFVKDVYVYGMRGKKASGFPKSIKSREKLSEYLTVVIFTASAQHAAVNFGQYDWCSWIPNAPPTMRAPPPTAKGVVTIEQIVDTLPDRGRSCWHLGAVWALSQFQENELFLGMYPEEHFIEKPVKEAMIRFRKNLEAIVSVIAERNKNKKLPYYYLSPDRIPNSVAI
# Mus musculus = experiment: Antiosteoclast activity in mouse assessed as reduction of LPS-induced osteoclast formation in calvarial bone at 5 mg/kg, ip administered daily with LPS challenge after first day of compound dosing measured 6 days after LPS injection; format: functional, organism-based
# Method in brief: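 Six-week-old male mice, three groups, received compound at 5 mg/kg ip daily or vehicle (corn oil/DMSO 9:1). After one day, LPS (5 mg/kg) or PBS was injected subcutaneously over the calvaria. Mice were killed 6 days post-LPS. Whole calvariae were fixed in 4% paraformaldehyde and TRAP-stained, and TRAP⁺ area was quantified by image analysis.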
# [2] = Cytotoxicity against mouse BMM cells assessed as cell survival after 4 days by MTT assay; format: cell-based; conditions: bmmc, 96 h
# Method in brief: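 BMMs were kept in α-MEM with M-CSF (30 ng/mL) with or without compound (10 µM) for 4 days. MTT was added for 5 h in the dark, then 10% SDS in 0.01 M HCl was added overnight. Absorbance was read at 570 nm. Mean ± SD, three independent experiments.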
# BMMC = experiment: Antiosteoclast activity in mouse BMM cells assessed as reduction of LPS-induced osteoclast formation at 10 uM after 4 days by TRAP+ staining based light microscopy; format: functional, cell-based
# [3] = molecular target: T2, Tumor necrosis factor ligand superfamily member 11 (Mus musculus) (UniProt O35235); conditions: BMM, 10 uM
# T2 sequence (whole entry): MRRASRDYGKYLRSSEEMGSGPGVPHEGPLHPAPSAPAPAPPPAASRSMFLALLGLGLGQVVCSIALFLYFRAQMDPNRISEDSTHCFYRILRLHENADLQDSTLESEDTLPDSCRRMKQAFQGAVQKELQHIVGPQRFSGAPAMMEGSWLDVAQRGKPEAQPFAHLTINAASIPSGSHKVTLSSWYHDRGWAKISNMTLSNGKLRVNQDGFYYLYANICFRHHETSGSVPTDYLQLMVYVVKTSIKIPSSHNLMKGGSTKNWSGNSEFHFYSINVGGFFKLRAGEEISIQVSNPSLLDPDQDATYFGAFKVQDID
# [4] = molecular target: T2, Tumor necrosis factor ligand superfamily member 11 (Mus musculus); conditions: BMMC, 10 uM
# [5] = molecular target: T2, Tumor necrosis factor ligand superfamily member 11 (Mus musculus); conditions: BMM, 10 uM; remark: listed apart in the source
# [6] = molecular target: T2, Tumor necrosis factor ligand superfamily member 11 (Mus musculus); conditions: BMM, 10 uM; remark: listed apart in the source
# [7] = molecular target: T2, Tumor necrosis factor ligand superfamily member 11 (Mus musculus); conditions: BMM, 10 uM; remark: listed apart in the source
compound,measurement,setting,value
CCc1ccc(Nc2nc3cc(NC(=O)CCCCOc4ccc(/C(N)=N/O)cc4)ccc3o2)cc1,IC50,[1],1.72 µM
same,Activity,Mus musculus,Active
same,Activity,[2],Non-toxic
same,Activity,BMMC,Active
same,inhibition,[3],Active
same,inhibition,[4],inactive
same,inhibition,[5],Active
same,inhibition,[6],Active
same,inhibition,[7],Active
N/C(=N\O)c1ccc(OCCCCC(=O)Nc2ccc3oc(Nc4ccccc4)nc3c2)cc1,IC50,[1],4.1 µM
COc1ccc(Nc2nc3cc(NC(=O)CCCCOc4ccc(/C(N)=N/O)cc4)ccc3o2)cc1,IC50,[1],4.9 µM
